“Also recorded” adds a separate entry of the source. Ends that are not written are not given here.
Legend:
[1] = system: talin; assay: GST-PIPKIγ tail pull-down, rat brain extract; format: binding; details: rat brain protein extracts; Western blot and Coomassie blue, Fig. 1 A, B
Procedure, shortened: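 Bait: human PIPKIγ tail (aa 635–662) expressed as a GST fusion and purified, with GST alone as control. Used for affinity pull-down from lamprey spinal cord or rat brain extracts. Bound proteins were run on protein gels, then Coomassie blue stained or Western blotted with anti-talin antibody TD77.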

[2] = target: PIPKIγ (90-kD protein doublet); assay: GST-talin head pull-down, lamprey extract; format: binding; details: Western blot with anti-PIPKIγ antibody, Fig. 1 E
Procedure, shortened: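 Bait: human talin 2 head (aa 1–438) expressed as a GST fusion and purified, with GST alone as control. Used for affinity purification from lamprey extract alongside a load lane. Eluates were Western blotted with an in-house anti-PIPKIγ antibody to detect the 90-kD doublet.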

[3] = system: lamprey reticulospinal synapses; assay: EM of stimulated synapses in microinjected axons; format: cell-based, lamprey (Ichthyomyzon unicuspis); details: GST-talin head-injected axons, estimated 0.5–2.5 μM; Fig. 5

Row | affinity purification of PIPKIγ 90-kD doublet (in words) [2] | Molecule | affinity purification of talin (in words) [1] | clathrin-mediated endocytosis at stimulated synapses (in words) [3]
1 |  | GST-PIPKIγ tail: GST fusion protein of human PIPKIγ tail (aa 635–662), the 28-aa COOH-terminal tail ({GST}-ATDIYFPTDERSWVYSPLHYSAQAPPAS) | purification of the upper talin band; also recorded: Talin was the only major band retained | 
2 | specifically affinity purified | GST-talin head: human talin 2 head (aa 1–438) expressed as GST fusion protein (protein, left off: GST, end not stated, kept) MVALSLKICVRHCNVVKTMQFEPSTAVYDACRVIRERVPEAQTGQASDYGLFLSDEDPRKGIWLEAGRTLDYYMLRNGDILEYKKKQRPQKIRMLDGSVKTVMVDDSKTVGELLVTICSRIGITNYEEYSLIQETIEEKKEEGTGTLKKDRTLLRDERKMEKLKAKLHTDDDLNWLDHSRTFREQGVDENETLLLRRKFFYSDQNVDSRDPVQLNLLYVQARDDILNGSHPVSFEKACEFGGFQAQIQFGPHVEHKHKPGFLDLKEFLPKEYIKQRGAEKRIFQEHKNCGEMSEIEAKVKYVKLARSLRTYGVSFFLVKEKMKGKNKLVPRLLGITKDSVMRVDEKTKEVLQEWPLTTVKRWAASPKSFTLDFGEYQESYYSVQTTEGEQISQLIAGYIDIILKKKQSKDRFGLEGDEESTMLEESVSPKKSTILQQQ |  | a perturbation of clathrin-mediated endocytosis at synapses similar to that observed with PIPK pep

From publication PMC2172527 (The Journal of Cell Biology, 2004)
